CaV13 ICDI inh = Disruptors of the CACNA1D IQ motif to Ca2+-dependent inactivation inhibitor domain association, primary screening, Förster resonance energy transfer in intact living … | HEK cells, CFP/YFP FRET ICDI-IQ, plate reader, 10 min; percent FRET-ratio fall versus neutral wells | inhibition, % at 12.3 µM | 0.098% of 340,000 active | AID 743397;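 active = mean replicate inhibition of at least 30% and at least 1% of replicates passing that level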;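 note: 0% = median of the neutral control wells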
NRP1-CendR mod = modulators of CendR peptide binding to NRP-1, primary screen, biochemical, fluorescence polarization, uHTS; AID 602438, 2012; FAM-RPARPAR peptide binding to NRP-1; 0.85% of 360,000 active; Neuropilin-1 (Homo sapiens), O14786; inhibition, % at 25 µM;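 active = inhibition or corrected inhibition above about 18%, plus a signal ratio from 0.5 to 1.5, limit read from the data, passing the limit was not always enough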
FAS-TE inh = FAS thioesterase domain inhibitors, primary screen, biochemical, fluorescence intensity, uHTS; recombinant FAS-TE, OMFH fluorogenic substrate, fluorescence endpoint; 0.67% of 360,000 active; AID 602261, 2012; inhibition, % at 15 µM;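 active = compounds whose normalised, plate-corrected inhibition of enzyme fluorescence in the single-dose primary screen is 50% or more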;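 note: 0% = DMSO with enzyme and 100% = substrate without enzyme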
Arrestin-AP2 inh = inhibitors of beta-arrestin/AP2 binding, primary screen, biochemical, GPCR trafficking, flow cytometry. inhibition, % at 10 µM. 0.31% of 340,000 active. beta-arrestin 1 C-terminal peptide binding to AP2 beta2-adaptin appendage (human). FITC-arrestin peptide / GST-AP2 beads; AP2 beta2 appendage carries R879A mutation;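 active = inhibition above a set limit, near 3 SD of compounds lacking own fluorescence, cut at about 54% in these data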;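 note: plate controls were DMSO wells for no effect and 5 µM unlabelled arrestin peptide for full effect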
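Assay system: GST-AP2 R879A bound to glutathione beads, E. coli-expressed; Medium: PBS with 0.05% Tween 20 and 0.1% BSA; Also added: fluorescein-tagged arrestin peptide at 50 nM final; Timing: 12 min plus 1 h, RT; Measured by: flow cytometry, FL1 (488/535 nm); Evaluation: percent drop in bead-associated FITC signal.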
ADAM10 inh = human ADAM10 inhibitors, primary screen, biochemical, QFRET, HTS. Disintegrin and metalloproteinase domain-containing protein 10 (Homo sapiens), O14672. recombinant ADAM10, EDANS/DABCYL FRET peptide cleavage, 3 h. inhibition, % at 7 µM. 0.62% of 370,000 active. AID 720582, 2013;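 active = inhibition above a per-campaign cutoff equal to the mean of compounds falling between control-based bounds plus 3 SD, cut at about 20% in these data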;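 note: 0% = DMSO wells while the 100% control is not disclosed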
ADAM17 inh = ADAM17 inhibitors, primary screen, biochemical, QFRET. Disintegrin and metalloproteinase domain-containing protein 17 (Homo sapiens), P78536. inhibition, % at 6.95 µM. 0.83% of 370,000 active. recombinant ADAM17, EDANS/DABCYL FRET peptide cleavage;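 active = inhibition above the mean of compounds lying between control limits plus 3 SD, set per campaign, cut at about 8.5% in these data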;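 note: 0% = DMSO-only wells as the low control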
FAS-TE inh conf = FAS thioesterase domain inhibitors, confirmation, biochemical, fluorescence intensity, single concentration; shares compounds with FAS-TE inh; recombinant FAS-TE, OMFH fluorogenic substrate; inhibition, % at 15 µM; 45% of 2,300 active; AID 624325, 2012;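 active = compounds inhibiting the enzyme by at least 50% at 15 µM in any one of the replicates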;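 note: 0% = enzyme with DMSO only and 100% = wells lacking enzyme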
* marks the source's active call; other numbers are inactive results; i = inactive; · = not tested or not shown. This is a sample that favours compounds with a hit; in the whole collection about 2.9% have one here.

SMILES | CaV13 ICDI inh | NRP1-CendR mod | FAS-TE inh | Arrestin-AP2 inh | ADAM10 inh | ADAM17 inh | FAS-TE inh conf
O=C(CCN1C(=O)/C(=C\c2ccccc2Cl)SC1=S)Nc1cccnc1 | -4 | 2 | 57* | 1 | -6 | 3 | 54*
COc1ccc(NC(=O)/C(Cl)=C(/Cl)S(=O)Cc2ccc(Cl)cc2)cn1 (centres undefined) | -6 | 6 | 62* | 13 | -5 | -1 | 68*
O=S(=O)(c1ccccc1)c1nnn2c1nc(NC1CCN(Cc3ccccc3)CC1)c1cc(Cl)ccc12 | -5 | -13 | 80* | 30 | -19 | -6 | 6
c1ccc(N=Nc2ccc3cccccc2-3)cc1 | -7 | 5 | 25 | 0 | 2 | -2 | ·
O=C1CC(c2cccc([N+](=O)[O-])c2)c2c(ccc3ccccc23)N1 (centres undefined) | · | 2 | 55* | 7 | -4 | 0 | 49*
O=C(NCCNC(=O)c1ccc(Br)o1)c1ccc(Br)o1 | -3 | 8 | 0 | 13 | 5 | 0 | ·
COc1cc(OC)cc(C(=O)Nc2cccc(C(C)=O)c2)c1 | -7 | -1 | -1 | 3 | -1 | 1 | ·
Cc1ccc(C(=O)N/C(=C\c2cn(S(=O)(=O)N(C)C)c3ccccc23)C(=O)NCCN2CCOCC2)cc1 | -14 | -1 | 60* | 4 | 5 | -1 | 67*
C=CC[n+]1c(-c2ccc(Cl)cc2Cl)csc1Nc1c(C)n(C)n(-c2ccccc2)c1=O | -5 | 5 | 2 | 8 | 2 | -1 | ·
Cc1ccccc1CS(=O)(=O)c1nnc([C@H](Cc2ccccc2)NC(=O)OC(C)(C)C)o1 | -6 | -5 | 64* | 7 | 10 | 4 | 27*
CC1=C2C3OC(=O)C(C)C3CCC2(C)C=CC1=NO (centres undefined) | -5 | -9 | -4 | 0 | 3 | -1 | ·
O=C(C(=O)N1CCC(CNS(=O)(=O)c2cc(C(F)(F)F)cc(C(F)(F)F)c2)CC1)c1cc2ccccc2o1 | -7 | · | · | · | -7 | -5 | ·
CC1N(C)c2cc(NC(=O)c3cccs3)c(P(=O)(Nc3ccc([N+](=O)[O-])cc3)N3CCOCC3)cc2C1(C)C (centres undefined) | 7 | -10 | 52* | 40 | -6 | 6 | 34
CCOc1cc(/C=N\Nc2nc(Nc3ccccc3)nc(N3CCOCC3)n2)ccc1OC(=O)c1ccco1 | -5 | -3 | 72* | 1 | -3 | 3 | 17
Cc1ccc(C(=O)Nc2ccccc2N2CCCCC2)cc1[N+](=O)[O-] | 0 | 6 | 46 | 19 | 1 | 0 | ·
CCOc1ncccc1C(=O)OCC(=O)Nc1ccc2c(c1)OCCO2 | -15 | 8 | -9 | 1 | -7 | 0 | ·
CCCCCCCCN1C(=O)[C@@H](CC(=O)N2CCC(c3ccccc3)CC2)C[C@@]2(C(=O)OC)C1=C[C@H](COCc1ccccc1)O[C@@H]2C | · | · | · | · | 8 | 0 | ·
C=CCN1[C@@H](C)COc2cc(F)ccc2S1(=O)=O | · | · | · | · | -5 | -6 | ·
CCOC(=O)c1cc2c(=O)n3ccccc3nc2n(Cc2ccco2)c1=NC(=O)c1ccc(OC)cc1 | -15 | -12 | 64* | 14 | i | i | 47*
Cc1cc(Oc2cccc3c2S(=O)(=O)N([C@H](C)c2ccccc2)C[C@@H](COCc2ccccc2)O3)cc(C)c1C | -7 | · | · | · | -12 | -4 | ·
Cc1cccc(C2=NN(c3ccccc3)[C@@H](C(=O)N3CCOC3=O)[C@@H]2c2ccc([N+](=O)[O-])cc2)c1 | -6 | -8 | 92* | -17 | 13 | 7 | 17
Cc1cccc(-c2nnc(SCC(=O)Nc3cccc4ccccc34)n2Cc2ccco2)c1 | · | · | · | · | 5 | 4 | ·
O=C(Nc1ccc(Cc2ccncc2)cc1)c1cccc([N+](=O)[O-])c1 | 6 | -2 | 66* | 2 | 8 | 3 | 70*
CNC(C)C(=O)NC(C(=O)N1CCCC1C(=O)Nc1cccc2ncccc12)C(C)C (centres undefined) | · | · | · | · | -1 | -4 | ·
CC(=O)c1cccc(OC(=O)Oc2cccc(C(C)=O)c2)c1 | -6 | -8 | 50* | -10 | 1 | -4 | 69*
SMILES | CaV13 ICDI inh | NRP1-CendR mod | FAS-TE inh | Arrestin-AP2 inh | ADAM10 inh | ADAM17 inh | FAS-TE inh conf
O=C(Nc1ccc2c(c1)OCCO2)C(c1cc2ccccc2o1)N1CCN(c2ccc(C(F)(F)F)cn2)CC1 (centres undefined) | -6 | 3 | 55* | · | -3 | 1 | 18
CCN(CC)S(=O)(=O)c1cccc(NC(=O)COC(=O)c2cc(C)oc2C)c1 | -5 | -5 | 7 | 18 | 2 | 4 | ·
Cc1cc(C)c2nc(NC(=O)c3cccc(S(=O)(=O)N4CCc5ccccc54)c3)sc2c1 | -5 | 8 | 70* | -1 | -7 | -1 | 8
C[C@H](O)[C@@H]1C(=O)N2CCc3c([nH]c4c(-c5ccccc5)cccc34)[C@@H]2C[C@@H]1N(C)CC1CCCCC1 | -3 | · | · | · | -208 | -48 | ·
CCCC#Cc1ccc2c(c1)O[C@H](CN(C)C(=O)CC1CC1)[C@H](C)CN([C@@H](C)CO)S2(=O)=O | -5 | 1 | 4 | · | -8 | 0 | ·
CC(C)C[C@H]1COc2ccc(Cl)cc2S(=O)(=O)N1 | -7 | · | · | · | -10 | -1 | ·
CCN(CC)C(=O)C1CCCN(c2ccc([N+](=O)[O-])cc2/C=N/NC(=O)c2cccc(O)c2)C1 (centres undefined) | -6 | 15 | 66* | 8 | 13 | -1 | 68*
Cc1noc(C)c1NC(=O)Nc1cccc2c1O[C@H](CN(C)C(=O)NC1CCCCC1)[C@@H](C)CN([C@H](C)CO)C2=O | -5 | 25* | 77* | -1 | 0 | -3 | 84*
CC1(c2nnnn2Cc2ccccc2)CN(S(C)(=O)=O)CC(=O)N1Cc1cccs1 (centres undefined) | · | · | · | · | 6 | 2 | ·
O=[N+]([O-])c1ccc2ncnc(N3CCN(Cc4ccc5c(c4)OCO5)CC3)c2c1 | 5 | 7 | 82* | 19 | -5 | 3 | 87*
COc1ccc(/C=C2/SC(=S)N(Cc3ccccc3)C2=O)cc1O | -20 | -16 | 16 | 41 | 8 | 0 | ·

Source: PubChem BioAssay (several laboratories)
